RGS4 inh: inhibitors of human RGS4; HEK293 M3R/RGS4 inducible, Fluo-4 calcium flux; stronger effect = higher value; triggered by carbachol at its EC20; 310,000 tested, 0.45% active; B-score at 10 µM; P49798;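 active means B-score, a plate-corrected calcium signal, over three deviations above library mean, with baseline fluorescence within five deviations of library mean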;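 further: RGS4 expression induced by doxycycline in cells with stable M3 receptor; B-score is computed from the integrated fluorescence ratio over baseline after carbachol; higher B-score means a larger calcium signal and so more RGS4 inhibition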
Target sequence (P49798 whole entry, looked up): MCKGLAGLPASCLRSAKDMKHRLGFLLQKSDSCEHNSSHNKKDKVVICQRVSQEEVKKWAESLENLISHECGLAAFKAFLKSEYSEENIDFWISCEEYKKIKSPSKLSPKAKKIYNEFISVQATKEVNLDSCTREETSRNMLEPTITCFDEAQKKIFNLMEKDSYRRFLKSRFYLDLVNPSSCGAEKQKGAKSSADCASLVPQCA
MrgX1 PAM: allosterically activates human MrgX1 receptor signaling | Q96LB2 | MrgX1-HEK293, Fluo-4 calcium flux, FDSS; stronger effect = higher value | B-score at 10 µM | 310,000 tested, 0.63% active | AID 588675;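 active means plate-corrected calcium response at least 3 library SD above typical, normal starting fluorescence, not activating the receptor alone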;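 further: compound read alongside a low EC10 to EC30 dose of BAM8-22 agonist; peak minus trough fluorescence over baseline measured at the second addition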
RGS4 pot: potentiators or activators of RGS4. B-score at 10 µM. 310,000 tested, 0.92% active. HEK293 M3R/inducible RGS4, carbachol calcium flux Fluo4; stronger effect = lower value;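 active means B-score of the integrated calcium signal more than 4 SD below the library mean, with starting fluorescence not abnormally high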;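 further: negative B-score means reduced calcium response which marks RGS4 activation or potentiation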
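Material: Inducible-RGS4 HEK293 cells carrying M3 receptor; also added: carbachol at ECmax as muscarinic agonist stimulus; incubation: compound preincubation 20 min at room temperature before agonist; signal: Fluo4-AM (2 µM) calcium-flux fluorescence, kinetic read; measure: integrated calcium ratio converted to B score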
MrgX1 antag: human MrgX1 receptor antagonism, primary screen | Q96LB2 | MRGX1-HEK293 calcium flux, Fluo-4, BAM8-22 antagonism; stronger effect = lower value | B-score at 10 µM | 310,000 tested, 1.3% active | AID 588676;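 active means calcium-response B-score plate-corrected more than 3 library SD below zero, starting fluorescence within 5 deviations, no agonist response on first addition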;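 further: peak minus trough fluorescence over baseline after final BAM8-22 challenge near maximal dose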
MrgX1 ag: activates human MrgX1 receptor signaling; Q96LB2; MrgX1-HEK293 cells, Fluo-4 calcium fluorescence, agonist mode; stronger effect = higher value; B-score at 10 µM; 310,000 tested, 0.44% active;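 active means calcium response B-score plate-corrected fluorescence ratio at least 3 library SD, with starting fluorescence B-score inside 5 SD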
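Material: MrgX1-expressing HEK293 cells / Dosing: compound as first of three additions / Incubation: overnight seeding, then 1 h dark dye loading / Signal: Fluo-4 NW calcium fluorescence / Evaluation: B-scored fluorescence response ratio / Benchmarks: positive and negative control wells on each plate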
Starred values were filed as active, the others as inactive; i = inactive; x = no result given. An excerpt weighted towards active compounds, which were near 3.5% of everything screened.

SMILES	RGS4 inh	MrgX1 PAM	RGS4 pot	MrgX1 antag	MrgX1 ag
O=C(O)c1ccc(CNC(=O)c2ccc3c(c2)C(=O)N(Cc2cccnc2)C3=O)cc1	i	i	i	-4.88*	i
O=C(CSc1c2c(nc3cc(Cl)ccc13)CCCC2)NCCCN1CCOCC1	i	i	i	i	i
CCOc1ccc(CN2CCCC(CO)(Cc3ccccc3F)C2)cc1 (configuration not stated)	i	i	i	i	64*
COc1ccc(NC(=O)C(=O)NCC(=O)Nc2cc(OC)ccc2OC)cc1	i	i	i	i	i
Cc1ccc(C)c(NC(=O)C(Sc2nc3ccccc3c(=O)n2CC(C)C)c2ccccc2)c1 (configuration not stated)	i	i	-7.3*	i	i
COc1cc(/C=C/C(=O)NCCc2ccc(S(N)(=O)=O)cc2)ccc1OCC#N	i	11.7*	i	i	i
COc1ccc(/C=N/NS(=O)(=O)c2ccc(F)cc2)cc1COc1cc(F)ccc1[N+](=O)[O-]	i	i	i	i	i
CCC(C)NC(=O)CN1c2cccc3cccc(c23)S1(=O)=O (configuration not stated)	i	i	i	i	i
Cc1cc(NC(=O)c2cnn3c(C(F)F)cc(-c4ccccc4)nc23)no1	i	i	i	i	i
CC(C)(C)OC(=O)NCCCCCNC(=O)c1[nH]cnc1C(=O)N[C@@H](Cc1ccccc1)C(=O)OCc1ccccc1	i	i	-7.5*	i	i
CC(C)NC(=O)NC(=O)COc1ccc(Br)cc1Br	i	i	i	i	i
O=S(=O)(Nc1ccc(N2CCCCC2)cc1)c1cccs1	i	i	i	i	i
N=C(N)c1ccc(OCCCCCOc2ccc(C(=N)N)cc2)cc1	i	i	i	i	34.2*
O=C1c2ccccc2NC(c2cccc([N+](=O)[O-])c2)N1CCc1ccccc1 (configuration not stated)	i	15.4*	i	i	i
O=C(NCCCN1CCOCC1)c1cc(-c2ccc(Cl)s2)nc2ccccc12	i	i	i	-7.39*	i
COC(=O)c1ccc2c(c1)C(C)(C)C(/C=C/c1ccc(OC)c(OC)c1OC)=[N+]2C	i	i	i	-6.53*	i
CN(C)S(=O)(=O)N(CC(=O)NCCSCc1ccc(Cl)cc1)c1ccccc1	i	i	i	-7.83*	i
O=C(NCCC1=CCCCC1)C1CC(=O)N(Cc2ccccc2)C1 (configuration not stated)	i	i	i	i	i
O=C(Cc1c(F)c(F)c(F)c(F)c1F)Nc1nc(-c2ccccc2)cs1	i	i	-7.07*	i	i
CCc1nc(SCC(=O)N2CCCCCC2)c2c(=O)n(C)c(=O)n(C)c2n1	i	i	-7.65*	i	i
S=C(NCCC(c1ccccc1)c1ccccc1)Nc1cccc(Cl)c1	i	i	-7.63*	i	i
CCOc1cccc2c1OC(c1cc(OC)c(OC)c(OC)c1)N1N=C(c3ccc(C)o3)CC21 (configuration not stated)	i	i	i	-5.81*	i
O=[N+]([O-])c1cc([N+](=O)[O-])c2cc3ccccc3nc2c1	14.2*	i	i	i	27.7*
CCCOC1CCCN(C(=O)c2ccc(OC3CCN(Cc4ccccn4)CC3)cc2)C1 (configuration not stated)	i	i	i	i	i
CC1(C)CCc2c([nH]c3ccccc3c2=O)O1	i	i	-7*	i	i
Cc1ccccc1-n1c(SCc2c(C)noc2C)nnc1-c1c[nH]c2ccccc12	i	i	i	-4.54*	i
O=C(COC(=O)c1cccc([N+](=O)[O-])c1)c1ccc(OCc2ccccc2)cc1	i	i	-8.4*	i	i
CC[n+]1c(/C=C/N(C)c2ccccc2)oc2ccccc21	i	i	i	i	i

High-throughput results deposited in PubChem BioAssay by Johns Hopkins Ion Channel Center.
